Consider six compounds from ChEMBL document CHEMBL1141720, “A study of the structure-activity relationship of GABA(A)-benzodiazepine receptor bivalent ligands by conformational analysis with low temperature NMR and X-ray analysis” (Bioorg Med Chem, 2008).

Assay type in all cases: cell-based
Test [1] deals with GABA A receptor alpha-4/beta-3/gamma-2 (Homo sapiens, UniProt P18507+P28472+P48169). Description: Displacement of [3H]flunitrazepam from human recombinant GABAA alpha-4-beta-3-gamma-2 receptor expressed in HEK293 cells. A digest of the protocol:
(§1)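 Membranes from the receptor-expressing cells were harvested in hypotonic 50 mM Tris-acetate, pH 7.4 at 4°C. They were incubated with [3H]flunitrazepam in 0.5 mL for 1 h at 4°C. Nonspecific binding was taken with 100 μM diazepam. Reactions were filtered onto 0.3% polyethyleneimine-treated GF/C filters, washed three times with ice-cold buffer, and counted by liquid scintillation. Protein was measured by Bio-Rad assay against a BSA standard.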
Background: Displacement assays read how much labelled ligand stays bound in the presence of the test substance.

Test [2] concerns the target T1, GABA-A receptor; alpha-1/beta-3/gamma-2 (Homo sapiens, UniProt P14867+P18507+P28472).
T1 sequence (P14867 whole entry): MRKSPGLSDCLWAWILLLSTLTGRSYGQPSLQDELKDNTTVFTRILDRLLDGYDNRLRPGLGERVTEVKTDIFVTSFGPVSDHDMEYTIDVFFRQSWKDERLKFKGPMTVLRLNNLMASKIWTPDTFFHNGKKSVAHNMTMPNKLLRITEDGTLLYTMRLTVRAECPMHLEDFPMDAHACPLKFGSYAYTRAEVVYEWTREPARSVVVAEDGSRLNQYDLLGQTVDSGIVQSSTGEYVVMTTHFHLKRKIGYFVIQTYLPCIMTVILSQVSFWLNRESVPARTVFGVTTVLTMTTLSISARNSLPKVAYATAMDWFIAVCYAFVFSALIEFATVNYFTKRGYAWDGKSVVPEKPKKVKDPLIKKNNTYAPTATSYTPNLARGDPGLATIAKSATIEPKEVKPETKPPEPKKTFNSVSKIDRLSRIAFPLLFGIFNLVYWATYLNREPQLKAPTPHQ
T1 sequence (P18507 whole entry): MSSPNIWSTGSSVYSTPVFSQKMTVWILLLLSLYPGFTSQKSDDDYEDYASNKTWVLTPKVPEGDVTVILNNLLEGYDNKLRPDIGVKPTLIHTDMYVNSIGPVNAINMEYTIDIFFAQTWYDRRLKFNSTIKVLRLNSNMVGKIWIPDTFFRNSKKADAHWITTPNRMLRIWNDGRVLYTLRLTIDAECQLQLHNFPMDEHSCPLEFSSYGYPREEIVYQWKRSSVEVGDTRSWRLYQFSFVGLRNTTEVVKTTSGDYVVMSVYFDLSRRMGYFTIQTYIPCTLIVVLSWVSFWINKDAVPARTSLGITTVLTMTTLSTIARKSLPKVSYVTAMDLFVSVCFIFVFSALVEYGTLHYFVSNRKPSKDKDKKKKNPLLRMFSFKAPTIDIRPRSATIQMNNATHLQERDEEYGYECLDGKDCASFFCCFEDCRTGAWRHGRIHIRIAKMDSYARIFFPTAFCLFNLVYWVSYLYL
T1 sequence (P28472 whole entry): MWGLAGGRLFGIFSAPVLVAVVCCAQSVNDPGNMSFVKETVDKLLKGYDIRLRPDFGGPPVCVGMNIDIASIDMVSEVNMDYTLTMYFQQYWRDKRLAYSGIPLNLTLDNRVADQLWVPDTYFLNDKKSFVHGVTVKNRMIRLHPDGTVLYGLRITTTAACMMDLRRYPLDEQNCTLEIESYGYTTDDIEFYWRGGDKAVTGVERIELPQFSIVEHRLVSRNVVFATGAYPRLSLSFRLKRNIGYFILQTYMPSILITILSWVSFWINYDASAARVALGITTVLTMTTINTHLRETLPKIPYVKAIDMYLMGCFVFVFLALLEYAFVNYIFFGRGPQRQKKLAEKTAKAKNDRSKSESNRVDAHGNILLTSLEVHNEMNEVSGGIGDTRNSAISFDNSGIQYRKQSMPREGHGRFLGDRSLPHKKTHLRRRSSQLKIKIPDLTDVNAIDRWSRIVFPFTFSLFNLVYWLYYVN
Description: Displacement of [3H]flunitrazepam from human recombinant GABAA alpha-1-beta-3-gamma-2 receptor expressed in HEK293 cells. The method, boiled down:
as §1

Test [3] addresses T2, GABA-A receptor; alpha-2/beta-3/gamma-2 (Homo sapiens, UniProt P18507+P28472+P47869).
T2 sequence (P18507 whole entry): T1 sequence (P18507 whole entry)
T2 sequence (P28472 whole entry): T1 sequence (P28472 whole entry)
T2 sequence (P47869 whole entry): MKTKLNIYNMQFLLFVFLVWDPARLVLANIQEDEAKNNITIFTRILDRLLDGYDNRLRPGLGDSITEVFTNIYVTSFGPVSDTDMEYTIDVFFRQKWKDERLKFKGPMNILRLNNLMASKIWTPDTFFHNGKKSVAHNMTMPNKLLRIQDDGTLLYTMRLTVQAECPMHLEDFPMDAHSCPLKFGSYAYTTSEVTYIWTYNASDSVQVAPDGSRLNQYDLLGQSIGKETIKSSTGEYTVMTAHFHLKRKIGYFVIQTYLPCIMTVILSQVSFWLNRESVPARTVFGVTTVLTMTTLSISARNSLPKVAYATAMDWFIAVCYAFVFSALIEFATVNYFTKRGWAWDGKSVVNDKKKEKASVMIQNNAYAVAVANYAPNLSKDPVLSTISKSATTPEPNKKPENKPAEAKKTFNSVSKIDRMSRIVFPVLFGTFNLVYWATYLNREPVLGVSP
The test is described as follows: Displacement of [3H]flunitrazepam from human recombinant GABAA alpha-2-beta-3-gamma-2 receptor expressed in HEK293 cells. A digest of the protocol:
as §1

The target of test [4] is T3, Gamma-aminobutyric acid receptor subunit alpha-3 (Homo sapiens, UniProt P18507+P28472+P34903).
T3 sequence (P34903 whole entry): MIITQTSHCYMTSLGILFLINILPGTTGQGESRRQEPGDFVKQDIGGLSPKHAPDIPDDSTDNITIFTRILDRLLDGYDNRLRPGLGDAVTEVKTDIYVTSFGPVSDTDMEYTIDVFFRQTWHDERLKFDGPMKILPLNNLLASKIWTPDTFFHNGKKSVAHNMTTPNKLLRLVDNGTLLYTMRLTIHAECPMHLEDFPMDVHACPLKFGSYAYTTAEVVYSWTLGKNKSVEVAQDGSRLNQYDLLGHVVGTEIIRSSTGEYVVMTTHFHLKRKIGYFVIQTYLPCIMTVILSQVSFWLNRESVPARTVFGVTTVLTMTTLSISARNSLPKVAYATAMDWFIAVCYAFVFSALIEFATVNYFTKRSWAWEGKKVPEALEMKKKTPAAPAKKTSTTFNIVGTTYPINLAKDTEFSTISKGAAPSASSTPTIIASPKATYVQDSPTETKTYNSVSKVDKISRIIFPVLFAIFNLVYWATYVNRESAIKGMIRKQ
The test is described as follows: Displacement of [3H]flunitrazepam from human recombinant GABAA alpha-3-beta-3-gamma-2 receptor expressed in HEK293 cells. A digest of the protocol: as §1

The target in test [5] is T4, GABA-A receptor; alpha-5/beta-3/gamma-2 (Homo sapiens, UniProt P18507+P28472+P31644).
T4 sequence (P18507 whole entry): T1 sequence (P18507 whole entry)
T4 sequence (P28472 whole entry): T1 sequence (P28472 whole entry)
T4 sequence (P31644 whole entry): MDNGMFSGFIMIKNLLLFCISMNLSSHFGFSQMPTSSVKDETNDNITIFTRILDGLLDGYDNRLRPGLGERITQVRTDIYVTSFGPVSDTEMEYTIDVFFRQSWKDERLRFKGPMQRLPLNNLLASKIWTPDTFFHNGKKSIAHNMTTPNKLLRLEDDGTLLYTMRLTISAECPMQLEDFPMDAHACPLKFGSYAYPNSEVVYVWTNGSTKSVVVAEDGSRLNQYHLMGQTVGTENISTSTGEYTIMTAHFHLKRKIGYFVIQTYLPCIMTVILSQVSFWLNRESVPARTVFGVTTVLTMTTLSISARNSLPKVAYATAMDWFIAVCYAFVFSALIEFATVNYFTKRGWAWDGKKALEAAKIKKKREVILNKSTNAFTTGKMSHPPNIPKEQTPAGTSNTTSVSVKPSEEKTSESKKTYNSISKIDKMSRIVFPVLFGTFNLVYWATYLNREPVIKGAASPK
The test is described as follows: Displacement of [3H]flunitrazepam from human recombinant GABAA alpha-5-beta-3-gamma-2 receptor expressed in HEK293 cells. The method, boiled down:
as §1

For test [6], the target named is GABA-A receptor; alpha-6/beta-3/gamma-2 (Homo sapiens, UniProt P18507+P28472+Q16445). The test is described as follows: Displacement of [3H]flunitrazepam from human recombinant GABAA alpha-6-beta-3-gamma-2 receptor expressed in HEK293 cells. A digest of the protocol:
as §1

As a reminder, the Ki is the dissociation constant of the complex between target and ligand, obtained from inhibition or displacement.

GABA-A receptor; alpha-6/beta-3/gamma-2, sequence (Q16445 whole entry, one chain of several): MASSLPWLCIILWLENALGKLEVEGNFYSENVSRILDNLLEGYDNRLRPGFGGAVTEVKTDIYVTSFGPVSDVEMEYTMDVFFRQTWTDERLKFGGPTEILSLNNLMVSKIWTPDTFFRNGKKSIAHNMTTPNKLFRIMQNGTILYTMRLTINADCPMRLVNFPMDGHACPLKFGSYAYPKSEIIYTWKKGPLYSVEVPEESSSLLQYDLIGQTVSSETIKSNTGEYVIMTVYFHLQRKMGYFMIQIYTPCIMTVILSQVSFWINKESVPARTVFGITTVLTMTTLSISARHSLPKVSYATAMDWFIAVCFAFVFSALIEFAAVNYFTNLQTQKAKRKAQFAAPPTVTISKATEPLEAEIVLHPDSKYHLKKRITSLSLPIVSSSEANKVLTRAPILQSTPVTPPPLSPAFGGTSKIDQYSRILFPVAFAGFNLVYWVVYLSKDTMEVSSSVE
GABA A receptor alpha-4/beta-3/gamma-2, sequence (P48169 whole entry, one chain of several): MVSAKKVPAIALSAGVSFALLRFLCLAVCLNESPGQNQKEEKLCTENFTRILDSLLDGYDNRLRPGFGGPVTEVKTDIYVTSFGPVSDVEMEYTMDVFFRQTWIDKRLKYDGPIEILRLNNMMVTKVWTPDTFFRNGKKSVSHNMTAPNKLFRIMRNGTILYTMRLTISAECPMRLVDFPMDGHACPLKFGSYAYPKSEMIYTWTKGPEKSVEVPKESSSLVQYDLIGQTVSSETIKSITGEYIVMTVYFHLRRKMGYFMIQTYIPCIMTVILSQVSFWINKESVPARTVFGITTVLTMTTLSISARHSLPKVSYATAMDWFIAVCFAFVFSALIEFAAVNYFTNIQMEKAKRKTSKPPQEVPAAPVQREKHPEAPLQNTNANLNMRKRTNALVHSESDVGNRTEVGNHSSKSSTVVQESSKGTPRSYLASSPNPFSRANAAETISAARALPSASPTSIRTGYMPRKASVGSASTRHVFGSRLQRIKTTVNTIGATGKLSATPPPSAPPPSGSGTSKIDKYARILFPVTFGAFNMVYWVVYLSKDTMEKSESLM

As to `C#Cc1ccc2c(c1)C(=O)N(C)Cc1c(C(=O)OCC)ncn1-2`, the Ki in test [1] was determined as 5.3 nM.

As for `CCc1ccc2c(c1)C(=O)N(C)Cc1c(C(=O)OCCCOC(=O)c3ncn4c3CN(C)C(=O)c3cc(CC)ccc3-4)ncn1-2`, the Ki in test [2] worked out at 1850 nM; in test [3], 4700 nM; in test [4] it was 8550 nM; in test [5] it was 101 nM; in test [6], 5000 nM.

As to `C#Cc1ccc2c(c1)C(=O)N(C)Cc1c(C(=O)OCCCCCOC(=O)c3ncn4c3CN(C)C(=O)c3cc(C#C)ccc3-4)ncn1-2`, the Ki in test [2] worked out at 231 nM; in test [3] it was 661 nM; in test [4], 2670 nM; in test [5], 5.4 nM; in test [6], 54.2 nM.

Turning to `C#Cc1ccc2c(c1)C(c1ccccc1)=NCc1c(C(=O)OCCOCCOC(=O)c3ncn4c3CN=C(c3ccccc3)c3cc(C#C)ccc3-4)ncn1-2`, the Ki in test [2] is 460 nM; in test [3], 5000 nM; in test [5], 5000 nM; in test [6], 5000 nM.

Consider `C#Cc1ccc2c(c1)C(=O)N(C)Cc1c(C(=O)OCOCOC(=O)c3ncn4c3CN(C)C(=O)c3cc(C#C)ccc3-4)ncn1-2`, for which the Ki in test [2] stood at 3800 nM; in test [3], 2690 nM; in test [4] it was 1860 nM; in test [5] it was 76.1 nM.

Consider `C#Cc1ccc2c(c1)C(c1ccccc1)=NCc1c(C(=O)OCCCOC(=O)c3ncn4c3CN=C(c3ccccc3)c3cc(C#C)ccc3-4)ncn1-2`, for which the Ki is 236 nM in test [2]; 7.4 nM in test [3]; 272 nM in test [4]; over 5000 nM in test [1]; 194 nM in test [5]; over 5000 nM in test [6].
